Laboratory results as given in ChEMBL document CHEMBL1156937, “3'-[4-Aryl-(1,2,3-triazol-1-yl)]-3'-deoxythymidine analogues as potent and selective inhibitors of human mitochondrial thymidine kinase” (J Med Chem, 2010).

Key:
[1] = target: T1, Thymidine kinase (Human alphaherpesvirus 1, UniProt Q9QNF7); test: Inhibition of HSV1 thymidine kinase assessed as inhibition of [methyl-3H]dThd phosphorylation after 30 mins by scintillation counting
T1 sequence (Q9QNF7 whole entry): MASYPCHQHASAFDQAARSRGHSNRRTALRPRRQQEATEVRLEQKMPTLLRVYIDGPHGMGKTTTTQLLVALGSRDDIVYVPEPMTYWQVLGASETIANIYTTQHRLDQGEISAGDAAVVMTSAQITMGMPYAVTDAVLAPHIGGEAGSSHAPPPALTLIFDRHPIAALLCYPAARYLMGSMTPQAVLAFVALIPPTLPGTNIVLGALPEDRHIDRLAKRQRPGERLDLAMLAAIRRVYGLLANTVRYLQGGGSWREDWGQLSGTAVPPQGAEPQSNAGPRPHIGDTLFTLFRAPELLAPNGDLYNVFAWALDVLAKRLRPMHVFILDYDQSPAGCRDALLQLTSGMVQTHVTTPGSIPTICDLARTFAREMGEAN
How it was run: (§1)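 Recombinant enzyme in 50 mM Tris/HCl pH 8.0, 2.5 mM MgCl2, 10 mM DTT, 0.5 mM CHAPS, 3 mg/mL BSA, 2.5 mM ATP and 1 μM [methyl-3H]dThd. Inhibitor at 5-fold dilutions; 37 °C for 30 min, within the linear range. Reaction spotted on DE-81 filter disks, which were washed in 1 mM ammonium formate, water and ethanol. Radioactivity counted by scintillation. IC50 is the concentration halving dThd phosphorylation.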

[2] = target: T2, Thymidine kinase, cytosolic (Homo sapiens, UniProt P04183); test: Inhibition of human recombinant cytosolic thymidine kinase 1 assessed as inhibition of [methyl-3H]dThd phosphorylation after 30 mins by scintillation counting; how it was run: as §1
T2 sequence (P04183 whole entry): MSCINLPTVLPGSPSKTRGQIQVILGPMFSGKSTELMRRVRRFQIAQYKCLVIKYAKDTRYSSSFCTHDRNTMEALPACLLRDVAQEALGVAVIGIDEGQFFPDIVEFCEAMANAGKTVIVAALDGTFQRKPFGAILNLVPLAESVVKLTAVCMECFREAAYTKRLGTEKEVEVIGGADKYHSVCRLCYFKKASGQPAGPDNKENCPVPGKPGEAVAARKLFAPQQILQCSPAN

[3] = target: T3, Thymidine kinase 2, mitochondrial (Homo sapiens, UniProt O00142); test: Inhibition of human recombinant mitochondrial thymidine kinase 2 assessed as inhibition of [methyl-3H]dThd phosphorylation after 30 mins by scintillation counting; how it was run: as §1
T3 sequence (O00142 whole entry): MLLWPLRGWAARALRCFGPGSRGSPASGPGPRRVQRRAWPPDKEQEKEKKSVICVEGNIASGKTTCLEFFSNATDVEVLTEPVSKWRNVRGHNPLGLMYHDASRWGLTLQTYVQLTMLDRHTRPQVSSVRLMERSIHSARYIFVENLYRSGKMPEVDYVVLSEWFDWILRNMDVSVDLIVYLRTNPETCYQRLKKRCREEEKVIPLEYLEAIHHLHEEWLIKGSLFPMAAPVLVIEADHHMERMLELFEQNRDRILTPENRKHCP

[4] = Inhibition of Varicella zoster virus thymidine kinase assessed as inhibition of [methyl-3H]dThd phosphorylation after 30 mins by scintillation counting; design: species or system Human alphaherpesvirus 3; how it was run: as §1
[5] = target: T4, Deoxynucleoside kinase (Drosophila melanogaster, UniProt Q9XZT6); test: Inhibition of Drosophila melanogaster multifunctional deoxynucleoside kinase assessed as inhibition of [methyl-3H]dThd phosphorylation after 30 mins by scintillation counting; how it was run: as §1
T4 sequence (Q9XZT6 whole entry): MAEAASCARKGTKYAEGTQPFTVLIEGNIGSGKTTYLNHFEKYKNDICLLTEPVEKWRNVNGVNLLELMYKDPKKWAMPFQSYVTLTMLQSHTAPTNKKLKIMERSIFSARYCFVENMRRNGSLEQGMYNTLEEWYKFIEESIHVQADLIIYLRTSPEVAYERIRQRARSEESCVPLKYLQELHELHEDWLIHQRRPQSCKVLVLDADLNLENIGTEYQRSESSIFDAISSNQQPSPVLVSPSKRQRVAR

[6] = target: T3, Thymidine kinase 2, mitochondrial; test: Inhibition of thymidine kinase 2
[7] = organism: Homo sapiens; test: Selectivity ratio of IC50 for human recombinant cytosolic thymidine kinase 1 to IC50 for human recombinant mitochondrial thymidine kinase 2
[8] = target: T3, Thymidine kinase 2, mitochondrial; test: Competitive inhibition of human recombinant mitochondrial thymidine kinase 2 using ATP as substrate by Lineweaver-Burke plotting; details: in the assay text read “using thymidine as substrate” for “using ATP as substrate”
How it was run: (§2)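 Purified recombinant TK-2 in the same radiometric filter-binding assay. For dThd-varied kinetics, dThd was 0.4–5 μM with ATP saturating at 2.5 mM. For ATP-varied kinetics, ATP was 5–100 μM with dThd saturating at 20 μM. Km, Ki and inhibition mode were derived from Lineweaver-Burk plots.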

[9] = target: T3, Thymidine kinase 2, mitochondrial; test: Uncompetitive inhibition of human recombinant mitochondrial thymidine kinase 2 using thymidine as substrate by Lineweaver-Burke plotting; details: in the assay text read “using ATP as substrate” for “using thymidine as substrate”; how it was run: as §2

| Structure (SMILES) | IC50 [1] [µM] | IC50 [2] [µM] | IC50 [3] [µM] | IC50 [4] [µM] | IC50 [5] [µM] | IC50 [6] [µM] | Ki [6] [µM] | Ratio IC50 [7] | Ki [8] [µM] | Ki [9] [µM] |
| --- | --- | --- | --- | --- | --- | --- | --- | --- | --- | --- |
| Cc1cn([C@H]2C[C@H](n3cc(-c4ccc(Cl)c(Cl)c4)nn3)[C@@H](CO)O2)c(=O)[nH]c1=O | 30 | 75 | 0.042 | 2.7 | 0.99 | – | – | – | – | – |
| O=c1[nH]c(=O)n([C@H]2C[C@H](n3cc(-c4ccccc4)nn3)[C@@H](CO)O2)cc1/C=C/Br | 36 | > 500 | 0.25 | 3.7 | 2.9 | – | – | – | – | – |
| Cc1cn([C@H]2C[C@H](n3nncc3-c3ccccc3)[C@@H](CO)O2)c(=O)[nH]c1=O | 445 | ≥ 500 | 1.1 | 19 | 17 | – | – | – | – | – |
| Cc1cn([C@H]2C[C@H](n3nncc3-c3ccc(Cl)cc3)[C@@H](CO)O2)c(=O)[nH]c1=O | 392 | 109 | 4 | – | 30 | – | – | – | – | – |
| Cc1cn([C@H]2C[C@H](n3cc(-c4ccccn4)nn3)[C@@H](CO)O2)c(=O)[nH]c1=O | 46 | 316 | 1.3 | 3.1 | 3.8 | – | – | – | – | – |
| Cc1cn([C@H]2C[C@H](n3cc(CC4CCCC4)nn3)[C@@H](CO)O2)c(=O)[nH]c1=O | 48 | 177 | 0.15 | 3.1 | 3 | – | – | – | – | – |
| CNC(=O)c1ccc(C(OCCCCCCCCn2cc(C)c(=O)[nH]c2=O)(c2ccccc2)c2ccccc2)cc1 | – | – | – | – | – | 0.4 | – | – | – | – |
| Cc1cn([C@H]2C[C@H](n3cc(Cc4ccccc4)nn3)[C@@H](CO)O2)c(=O)[nH]c1=O | 158 | 318 | 0.3 | 6.4 | 3.9 | – | – | – | – | – |
| Cc1cn([C@H]2C[C@H](n3ccnn3)[C@@H](CO)O2)c(=O)[nH]c1=O | 212 | ≥ 500 | 4.7 | 15 | 40 | – | – | – | – | – |
| CCCCCC(=O)N[C@H]1C[C@H](n2cc(C)c(=O)[nH]c2=O)O[C@@H]1CO | – | – | – | – | – | – | 0.15 | – | – | – |
| Cc1cn([C@H]2C[C@H](n3cc(-c4ccc(Cl)cc4)nn3)[C@@H](CO)O2)c(=O)[nH]c1=O | 27 | 71 | 0.046 | 3.3 | 1.8 | – | – | – | – | – |
| CCCCc1cn([C@H]2C[C@H](n3cc(C)c(=O)[nH]c3=O)O[C@@H]2CO)nn1 | 95 | 366 | 0.23 | 4.3 | 4.1 | – | – | – | – | – |
| Cc1cn([C@H]2C[C@H](NC(=S)Nc3ccc(Cl)c(C(F)(F)F)c3)[C@@H](CO)O2)c(=O)[nH]c1=O | – | 316 | 0.15 | – | – | – | – | 2100 | – | – |
| Cc1cn([C@H]2C[C@H](n3cc(-c4ccccc4)nn3)[C@@H](CO)O2)c(=O)[nH]c1=O | 28 | 54 | 0.32 | 2.5 | 2.2 | – | – | – | – | – |
| O=c1[nH]c(=O)n([C@H]2C[C@H](n3cc(-c4ccc(Cl)cc4)nn3)[C@@H](CO)O2)cc1/C=C/Br | 4.5 | > 500 | 0.036 | 1.7 | 0.46 | – | – | > 14000 | 0.012 | 0.41 |
| O=c1[nH]c(=O)n([C@@H]2O[C@H](CO)[C@@H](O)C2O)cc1/C=C/Br (single isomer, unassigned) [SORIVUDINE] | – | – | – | – | – | – | 10.4 | – | – | – |
| Cc1cn([C@H]2C[C@H](NC(=S)Nc3ccc(Cl)c(C(F)(F)F)c3)[C@@H](COC(c3ccccc3)(c3ccccc3)c3ccccc3)O2)c(=O)[nH]c1=O | > 500 | > 500 | > 500 | > 500 | > 500 | – | – | – | – | – |
